Assay results: ChEMBL document CHEMBL1156215, “Homoisoflavonoid derivatives from the roots of Ophiopogon japonicus and their in vitro anti-inflammation activity” (Bioorg Med Chem Lett, 2010)

Key:
BEAS-2B [1] = test: Antiinflammatory activity in human BEAS2B cells assessed as inhibition of IL4-induced eotaxin production after 48 hrs by ELISA treated 2 hrs before IL4 challenge; format: functional, cell-based
Outline: (§1)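 BEAS-2B cells in RPMI-1640 with 10% FBS at 37 °C, 5% CO2, plated at 5 × 10^5/mL, switched to serum-free RPMI at 80% confluence. Pretreated 2 h with compound (1.0–25.0 μM), then IL-4 (20 ng/mL) alone. Supernatant eotaxin measured by sandwich ELISA after 48 h. Values are the mean of three experiments.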

[2] = Antiinflammatory activity in human BEAS2B cells assessed as inhibition of IL4-induced eotaxin production at 25 uM after 48 hrs by ELISA treated 2 hrs before IL4 challenge; format: functional, BEAS-2B; outline: as §1
[3] = Cytotoxicity against human BEAS2B cells at 25 uM after 48 hrs by MTT assay; format: cell-based; conditions: beas-2b
Outline: (§2)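 BEAS-2B viability by MTT after 48 h exposure to compound, with or without IL-4.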

[4] = Cytotoxicity against human BEAS2B cells at 25 uM after 48 hrs by MTT assay in the presence of IL4; format: cell-based; conditions: beas-2b; outline: as §2
BEAS-2B [5] = test: Antiinflammatory activity in human BEAS2B cells assessed as inhibition of IL4 and TNF-alpha-induced eotaxin production after 48 hrs by ELISA treated 2 hrs before IL4 challenge; format: functional, cell-based
[6] = Antiinflammatory activity in human BEAS2B cells assessed as reduction in IL4 and TNF-alpha-induced eotaxin production at 25 uM after 48 hrs by ELISA treated 2 hrs before IL4 challenge (RVb=456.2 pg/ml)

| SMILES | Activity (BEAS-2B [1]) | Activity [2] [pg/mL] | Activity [3] | Activity [4] | Activity (BEAS-2B [5]) | Activity [6] [pg/mL] |
| --- | --- | --- | --- | --- | --- | --- |
| COc1ccc(C[C@@H]2COc3c(OC)c(O)c(C)c(O)c3C2=O)c(O)c1O [OPHIOPOGONANONE G] | Dose-dependent effect | 30.8 | Non-toxic | Non-toxic | – | – |
| Cc1c(O)c2c(c(C=O)c1O[C@@H]1O[C@H](CO)[C@@H](O)[C@H](O)[C@H]1O)OC[C@@H](Cc1ccc3c(c1)OCO3)C2=O [OPHIOPOGOSIDE A] | Dose-dependent effect | 28.5 | Non-toxic | Non-toxic | Dose-dependent effect | – |
| COc1c(C)c(O[C@@H]2O[C@H](CO)[C@@H](O)[C@H](O)[C@H]2O)c(C=O)c2c1C(=O)[C@H](Cc1ccc3c(c1)OCO3)CO2 [OPHIOPOGOSIDE B] | Dose-dependent effect | 25.5 | Non-toxic | Non-toxic | – | – |
| COc1ccc2ccc(=O)oc2c1CC=C(C)C [OSTHOLE] | – | – | – | – | – | 80.5 |
